From ChEMBL document CHEMBL5370673 (ACS Med Chem Lett, 2023)
Activity calls are given as the source filed them. No cut-off for these calls is given here.

Key:
[1] = Activation of Mesocestoides corti in TRPM binding site of PZQ expressed in HEK293 cells assessed as effect in cytosolic Ca2+ level measured for 250 sec by […] NW staining based FLIPR assay; assay type: cell-based
Summary of the method: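 HEK293 cells transiently transfected with the individual TRPMPZQ ortholog (S. mansoni, E. granulosus or M. corti). Cytosolic Ca2+ change read by fluorescence reporter (FLIPR) across increasing analog concentrations. Untransfected HEK293 cells serve as control.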

Schistosoma mansoni [2] = assay: Antischistosomal activity against Schistosoma mansoni infected in CF1/W74 mouse assessed as reduction in parasitic flatworms viability at 500 mg/kg administered for 5 days relative to control; assay type: functional
Rodentolepis nana [3] = assay: Anti-cestodal activity against Hymenolepis nana infected in CF1/W74 mouse assessed as reduction in parasitic flatworms at 25 mg/kg relative to control; assay type: functional; design: scale not given: the % may be the effect or the level left
Schistosoma mansoni [4] = assay: Antischistosomal activity against Schistosoma mansoni assessed as maximal effect at <= 320 uM; assay type: functional, organism-based
[5] = Activation of Echinococcus granulosus in TRPM binding site of PZQ expressed in HEK293 cells assessed as effect in cytosolic Ca2+ level measured for 250 sec by […] NW staining based FLIPR assay; assay type: cell-based
[6] = Activation of Schistosoma mansoni in TRPM binding site of PZQ expressed in HEK293 cells assessed as effect in cytosolic Ca2+ level measured for 250 sec by […] NW staining based FLIPR assay; assay type: cell-based
Rodentolepis nana [7] = assay: Anti-cestodal activity against Hymenolepis nana infected in CF1/W74 mouse assessed as reduction in parasitic flatworms at 500 mg/kg relative to control; assay type: functional; design: scale not given: the % may be the effect or the level left
[8] = Selectivity ratio of EC50 for activation of Schistosoma mansoni in TRPM binding site of PZQ expressed in HEK293 cells to EC50 for activation of Echinococcus granulosus in TRPM binding site of PZQ expressed in HEK293 cells; assay type: cell-based
[9] = Selectivity ratio of EC50 for activation of Schistosoma mansoni in TRPM binding site of PZQ expressed in HEK293 cells to EC50 for activation of Mesocestoides corti in TRPM binding site of PZQ expressed in HEK293 cells; assay type: cell-based
[10] = test system: Echinococcus multilocularis; assay: Anthelmintic activity against Echinococcus multilocularis MB17 protoscoleces assessed as increase in contraction at 30 uM by live cell imaging analysis; assay type: functional, organism-based
[11] = test system: Echinococcus multilocularis; assay: Anthelmintic activity against Echinococcus multilocularis MB17 protoscoleces assessed as reduction in motility at 0.001 to 100 uM measured after 0.5 hrs by live cell imaging analysis; assay type: functional, organism-based; settings: dose 0.001-100 µM
Summary of the method: (§1)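 E. multilocularis protoscoleces incubated ex vivo across a concentration range. Motility scored at 0.5, 12 and 24 h and expressed as % of DMSO vehicle control (mean ± SEM). IC50 taken from concentration–response curves at each time point.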

[12] = test system: Echinococcus multilocularis; assay: Induction of morphological changes in Echinococcus multilocularis MB17 protoscoleces assessed as increase in contraction at 100 uM by cestode motility assay; assay type: functional, organism-based
Schistosoma mansoni [13] = assay: Antischistosomal activity against Schistosoma mansoni assessed as maximal effect at <= 3.2 uM; assay type: functional, organism-based
Schistosoma mansoni [14] = assay: Antischistosomal activity against Schistosoma mansoni infected in CF1/W74 mouse assessed as reduction in parasitic flatworms viability at 50 mg/kg administered for 5 days relative to control; assay type: functional; settings: time 5 day
[15] = test system: Echinococcus multilocularis; assay: Anthelmintic activity against Echinococcus multilocularis MB17 protoscoleces assessed as increase in contraction at 1 uM by live cell imaging analysis; assay type: functional, organism-based
[16] = test system: Echinococcus multilocularis; assay: Anthelmintic activity against Echinococcus multilocularis MB17 protoscoleces assessed as reduction in motility measured after 24 hrs by live cell imaging analysis; assay type: functional, organism-based; summary of the method: as §1
[17] = Mesocestoides corti, HEK293, read-out: EC50
[18] = Echinococcus granulosus, HEK293, read-out: EC50

Row | Structure (SMILES) | EC50 ([6]; hek293) | EC50 [1, 17] [nM] | EC50 [5, 18] [nM] | Activity (Schistosoma mansoni [2]; time 5 day) [%] | Activity (Rodentolepis nana [3]) [%] | Activity (Schistosoma mansoni [4]) | Activity (Rodentolepis nana [7]) [%] | further results
1 | CN(C)c1ccc(C(=O)N2CC(=O)N3CCc4ccccc4C3C2)cc1 (centres undefined) | Not Active | – | – | 100 | 100 | inactive | – | EC50 ([1]; hek293): Not Active; EC50 ([5]; hek293): Not Active
2 | O=C(C1CCCCC1)N1CC(=O)N2CCc3ccccc3[C@H]2C1 | – | 1230 | – | >90 | – | Active | 100 | –
3 | CNc1ccc(C(=O)N2CC(=O)N3CCc4ccccc4C3C2)cc1 (centres undefined) | Not Active | > 100000 | > 100000 | 100 | 100 | inactive | – | –
4 | O=C(c1ccc([N+](=O)[O-])cc1)N1CC(=O)N2CCc3ccccc3C2C1 (centres undefined) | Not Active | – | – | <90 | – | inactive | 100 | EC50 ([1]; hek293): Not Active; EC50 ([5]; hek293): Not Active
5 | O=C(C1CCCCC1)N1CC(=O)N2CCc3ccccc3[C@@H]2C1 [PRAZIQUANTEL, (R)-] | – | 80 | – | – | 100 | – | – | Activity (Schistosoma mansoni [13]): Active; Activity (Schistosoma mansoni [14]): 100%
6 | O=C(C1CCCCC1)N1CC(=O)N2CCc3ccccc3C2C1 (racemic) [PRAZIQUANTEL] | – | 120 | – | – | 100 | – | – | Activity [15]: Active; Activity (Schistosoma mansoni [13]): Active; Activity [16]: Active; Activity [11]: Active; Activity (Schistosoma mansoni [14]): 100%

Continued, in another order:

Row | EC50 ([6]; hek293) | EC50 [1, 17] [nM] | EC50 [5, 18] [nM] | Structure (SMILES) | Activity (Schistosoma mansoni [2]; time 5 day) [%] | Activity (Rodentolepis nana [3]) [%] | Activity (Schistosoma mansoni [4]) | Activity (Rodentolepis nana [7]) [%] | further results
7 | – | 800 | 960 | Nc1ccc(C(=O)N2CC(=O)N3CCc4ccccc4C3C2)cc1 (centres undefined) | 100 | 100 | Active | – | Ratio EC50 [8]: 8; Ratio EC50 [9]: 8
8 | Not Active | 65000 | 53000 | O=C(C1CC1)N1CC(=O)N2CCc3ccccc3C2C1 (centres undefined) | <90 | – | inactive | 100 | –
9 | Not Active | 5300 | 2300 | O=C(c1cccnc1)N1CC(=O)N2CCc3ccccc3C2C1 (racemic) | <90 | 100 | Active | – | –
10 | – | 980 | 1400 | O=C(c1cccnc1)N1CC(=O)N2CCc3ccccc3[C@@H]2C1 | 100 | 100 | inactive | – | Activity [10]: Active; Activity [11]: Active; EC50 ([6]; Schistosoma mansoni, HEK293, read-out: EC50): > 100000 nM
11 | Not Active | 16000 | 22000 | O=C(c1cccnc1)N1CC(=O)N2CCc3ccccc3[C@H]2C1 | – | – | inactive | 100 | Activity [12]: Active; Activity (Schistosoma mansoni [2]; time 5.0 day): inactive; Activity [11]: Active
12 | Not Active | > 100000 | > 100000 | N[C@H]1CC[C@@H](C(=O)N2CC(=O)N3CCc4ccccc4C3C2)CC1 (some centres undefined) | – | – | inactive | <90 | Activity (Schistosoma mansoni [2]; time 5.0 day): inactive
